Reference: ChEMBL document CHEMBL2346548, “Design, synthesis, and structure-activity relationship studies of tryptanthrins as antitubercular agents” (J Nat Prod, 2013)
Values after ≈ are worked out from the molar mass of the structure shown.

Assays:
[1] = system: Vero; experiment: Cytotoxicity against african green monkey Vero cells; format: cell-based, Chlorocebus sabaeus
[2] = system: Mycobacterium tuberculosis; experiment: Antitubercular activity against Mycobacterium tuberculosis H37Rv incubated at 37 degC for 14 days in presence of 40% human serum by microplate alamar blue assay; format: functional; settings: 336 h
Outline: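 This is the MABA run in 7H9 broth containing 40% human serum. Compounds were 2-fold serially diluted, and wells were inoculated with H37Rv at 2 × 10⁵ CFU/mL. Incubation was at 37 °C for 14 days, then Alamar Blue was added. MIC was the lowest concentration preventing the blue-to-pink colour change.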

[3] = system: Mycobacterium tuberculosis; experiment: Antitubercular activity against Mycobacterium tuberculosis H37Rv incubated at 37 degC for 7 days by microplate alamar blue assay; format: functional; settings: for MIC: Mycobacterium tuberculosis, H37Rv, 168 h
Outline: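 Mtb H37Rv was grown in 7H9 broth with glycerol, Casitone, 10% OADC and 0.05% Tween 80 to OD600 0.4. Compounds were 2-fold serially diluted from DMSO stocks in 7H9, and wells were inoculated at 2 × 10⁵ CFU/mL. After 7 days at 37 °C, Alamar Blue was added and read after a further 24 h. MIC was the lowest concentration preventing the blue-to-pink change.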

[4] = Chlorocebus sabaeus, Vero, read-out: IC50

Row | Structure (SMILES) | IC50 [1, 4] [µg/mL] | MIC [2] [µg/mL] | MBC90 [3] [µg/mL] | MIC [3] [µg/mL] | IC50 ([1]; vero)
1 | O=C1c2cc([N+](=O)[O-])ccc2-n2c1nc1ncccc1c2=O | < 0.2 | 4 | 4 (≈ 13.6 µM) | 0.5 (≈ 1.7 µM) | 
2 | COc1ccc2c(c1)C(=O)c1nc3ccccc3c(=O)n1-2 | 5.5 (≈ 19.8 µM) | 2 | 0.5 (≈ 1.8 µM) | 1 (≈ 3.59 µM) | 
3 | O=C1c2ccc(N3CCOCC3)cc2-n2c1nc1ncccc1c2=O |  |  |  |  | ND(Insoluble)
4 | O=C1c2ccc(N3CCCCC3)cc2-n2c1nc1ccncc1c2=O | 20 (≈ 60.2 µM) | > 32 |  | 16 (≈ 48.1 µM) | 
5 | CS(=O)(=O)Nc1ccc2c(c1)C(=O)c1nc3ccccc3c(=O)n1-2 | > 8 | > 8 | 2 (≈ 5.86 µM) | 4 (≈ 11.7 µM) | 
6 | O=C1c2ccc(N3CCC(O)CC3)cc2-n2c1nc1ccccc1c2=O | 31 (≈ 89.2 µM) | 16 |  | 16 (≈ 46.1 µM) | 
7 | O=C1c2ccc(N3CCCC3)cc2-n2c1nc1ccccc1c2=O |  |  |  |  | ND(Insoluble)
8 | O=C1c2cc(Br)ccc2-n2c1nc1ncccc1c2=O | > 20 | 32 |  | 16 (≈ 48.8 µM) | 
9 | CC(C)(C)OC(=O)N1CCN(c2ccc3c(c2)-n2c(nc4ncccc4c2=O)C3=O)CC1 |  |  |  |  | ND(Insoluble)
10 | Nc1ccc2c(c1)C(=O)c1nc3ccccc3c(=O)n1-2 |  | 16 |  | 8 (≈ 30.4 µM) | 
11 | O=C1C2=Nc3ncccc3CN2c2ccccc21 | 4.8 (≈ 20.4 µM) |  |  | 32 (≈ 136 µM) | 
12 | O=C1c2ccc(N3CCNCC3)cc2-n2c1nc1ccncc1c2=O | 11 (≈ 33 µM) | > 4 |  | > 4 | 
13 | O=C1c2ccc(Cl)cc2-n2c1nc1ncccc1c2=O | 7 (≈ 24.7 µM) | 2 |  | 1 (≈ 3.53 µM) | 
14 | O=C1C2=Nc3ccccc3CN2c2ccc(OC(F)(F)F)cc21 | 1.3 (≈ 4.08 µM) | 0.5 |  | 0.125 (≈ 0.393 µM) | 
15 | O=C1c2ccc(N3CCOCC3)cc2-n2c1nc1ccncc1c2=O | > 20 | > 32 |  | 32 (≈ 95.7 µM) | 
16 | O=C1C2=Nc3ncccc3CN2c2ccc(OC(F)(F)F)cc21 | 4.4 (≈ 13.8 µM) |  |  | 16 (≈ 50.1 µM) | 
17 | CC(C)(C)OC(=O)N1CCN(c2ccc3c(c2)-n2c(nc4ccncc4c2=O)C3=O)CC1 | 24 (≈ 55.4 µM) | > 32 |  | 16 (≈ 36.9 µM) | 
18 | O=C1c2ccc(Cl)cc2-n2c1nc1ccncc1c2=O | 9 (≈ 31.7 µM) | 1 |  | 0.125 (≈ 0.441 µM) | 
19 | O=C1c2cc(F)ccc2-n2c1nc1ncccc1c2=O | 0.3 (≈ 1.12 µM) | 2 | 1 (≈ 3.74 µM) | 1 (≈ 3.74 µM) | 
20 | Cl.O=C1c2ccc(N3CCNCC3)cc2-n2c1nc1ccccc1c2=O | 16 | 8 | >16 | 8 | 
21 | O=C1c2ccc(N3CCCCC3)cc2-n2c1nc1ccccc1c2=O | 18 (≈ 54.3 µM) | > 128 |  | > 128 | 
22 | O=C1c2ccc(N3CCC(O)C3)cc2-n2c1nc1ccccc1c2=O (stereo not drawn) | 27 (≈ 81 µM) | 8 |  | 8 (≈ 24 µM) | 
23 | CCOC(=O)c1ccc2c(c1)C(=O)c1nc3c(OC)cccc3c(=O)n1-2 | 16 (≈ 45.7 µM) | 4 | 1 (≈ 2.85 µM) | 0.125 (≈ 0.357 µM) | 
24 | O=C1C2=Nc3ncccc3CN2c2ccc(Cl)cc21 | > 10 |  |  | 16 (≈ 59.3 µM) | 
25 | O=C1c2ccccc2-n2c1nc1ccc([N+](=O)[O-])cc1c2=O | 64 (≈ 218 µM) | 32 | 32 (≈ 109 µM) | 16 (≈ 54.6 µM) | 
26 | O=C1c2ccc(N3CCCCC3)cc2-n2c1nc1ncccc1c2=O | 81 (≈ 244 µM) | 16 |  | 4 (≈ 12 µM) | 
27 | O=C1c2ccc(N3CCNCC3)cc2-n2c1nc1ccccc1c2=O | > 2 | > 2 | >2 | 0.5 (≈ 1.5 µM) | 
28 | CCN(CCN(C)C)c1ccc2nc3n(c(=O)c2c1)-c1ccc(Cl)cc1C3=O | 32 (≈ 80.6 µM) | 16 | 4 (≈ 10.1 µM) | 16 (≈ 40.3 µM) | 
